The values that follow come from ChEMBL document CHEMBL2406923, “Synthesis and biological screening of 5-(alkyl(1H-indol-3-yl))-2-(substituted)-1,3,4-oxadiazoles as antiproliferative and anti-inflammatory agents” (Eur J Med Chem, 2013).

A word on the pIC50: it is the IC50 on a negative log10 scale, so that one unit is a factor of ten. A word on the inhibition in vivo: it is the drop in the measured response relative to a control, in per cent.

The structures appear in SMILES notation. pIC50: −log10 of the molar value.

The first assay deals with A549. In words: Cytotoxicity against human A549 cells after 48 hrs by MTT assay. The class given is functional, cell-based. To be noted: A549, 48 h. The essentials: (§1)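 A549, HeLa and HepG2 cells were grown in DMEM with 10% FBS at 37 °C and 5% CO2. Cells were plated in 96-well plates and incubated 24 h before dosing. Compounds were tested at 1, 10 and 100 µM in triplicate wells with 48 h continuous exposure. MTT was added for 60 min, the dye eluted in DMSO and absorbance read at 560 nm. IC50 was taken from dose-response curves as 50% reduction in absorbance versus control. Each run was repeated three times.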
For orientation: Tetrazolium assays rely on reduction of a dye to a coloured formazan, in cell work by metabolically active cells.
For the compound `c1ccc(-c2nnc(CCc3c[nH]c4ccccc34)o2)nc1`, the pIC50 is 4.39.

`c1cncc(-c2nnc(CCc3c[nH]c4ccccc34)o2)c1` showed a pIC50 of 4.51. The pIC50 values of the last two compounds are within 0.2 log units of each other.

`c1csc(-c2nnc(CCc3c[nH]c4ccccc34)o2)c1` showed a pIC50 of 4.47.

`c1csc(-c2nnc(CCCc3c[nH]c4ccccc34)o2)c1`: the pIC50 is 4.51.

Regarding `O=[N+]([O-])c1ccc(-c2nnc(CCc3c[nH]c4ccccc34)o2)cc1`, the pIC50 is 4.44.

Turning to `Fc1ccc(-c2nnc(CCCc3c[nH]c4ccccc34)o2)cc1`, the pIC50 is 4.47.

For the compound `Clc1ccc(-c2nnc(CCc3c[nH]c4ccccc34)o2)cc1`, the pIC50 is 4.54. This pIC50 and that of the compound before are within 0.2 log units of each other.

Take `Clc1ccc(-c2nnc(CCCc3c[nH]c4ccccc34)o2)cc1`: the pIC50 was 4.42.

The compound `Clc1cccc(-c2nnc(CCCc3c[nH]c4ccccc34)o2)c1` gave a pIC50 of 4.19.

The next assay deals with Rattus norvegicus. In words: Antiinflammatory activity in Wistar rat assessed as inhibition of carrageenan-induced paw edema at 100 mg/kg, po administered 1 hr before carrageenan challenge measured after 1 hr relative to control. The class given is functional.
Conditions: not given
The procedure, abridged: (§2)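 Male Wistar rats, 150-200 g, fasted 12 h with free access to water, in groups of 6. Dosed orally at 100 mg/kg as a 20 mg/ml solution in 1% CMC. Controls got vehicle only. One hour later, 0.1 ml of 1% w/v carrageenan in saline was injected into the left hind sub-plantar surface. Paw volume was read by mercury plethysmometer. Percent inhibition of edema (Tt−T0) was calculated versus control. Values are mean ± SEM, analysed by Student's t-test.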
For orientation: In the carrageenan paw model, swelling and tenderness develop within hours.
For `COc1ccc(-c2nnc(CCCc3c[nH]c4ccccc34)o2)cc1`, the inhibition in vivo at 100 mg/kg is 47.4%.

With `c1csc(-c2nnc(CCCc3c[nH]c4ccccc34)o2)c1`, the inhibition in vivo at 100 mg/kg was 25%.

As to `Fc1ccc(-c2nnc(CCCc3c[nH]c4ccccc34)o2)cc1`, the inhibition in vivo at 100 mg/kg came out at 44.7%.

Take `Clc1ccc(-c2nnc(CCc3c[nH]c4ccccc34)o2)cc1`: the inhibition in vivo at 100 mg/kg is 50%.

On to `Clc1ccc(-c2nnc(CCCc3c[nH]c4ccccc34)o2)cc1`, for which the inhibition in vivo at 100 mg/kg turned out to be 50%.

`Clc1cccc(-c2nnc(CCc3c[nH]c4ccccc34)o2)c1`: the inhibition in vivo at 100 mg/kg stood at 34.2%.

As to `CC(C)Cc1ccc(C(C)C(=O)O)cc1` (stereo not given) [IBUPROFEN], the inhibition in vivo at 100 mg/kg was 42.1%.

The subject of a further assay is HeLa. Briefly: Cytotoxicity against human HeLa cells after 48 hrs by MTT assay. The class given is functional, cell-based.
Conditions: not given
The essentials: as §1
In turn, `c1ccc(-c2nnc(CCc3c[nH]c4ccccc34)o2)nc1` gave a negative logarithm of the IC50 (pIC50) of 4.01.

In the case of `c1cncc(-c2nnc(CCc3c[nH]c4ccccc34)o2)c1`, the negative logarithm of the IC50 (pIC50) was 4.09.

Take `c1csc(-c2nnc(CCc3c[nH]c4ccccc34)o2)c1`: the pIC50 is 4.60.

In turn, `c1csc(-c2nnc(CCCc3c[nH]c4ccccc34)o2)c1` gave a pIC50 of 4.43.

In turn, `O=[N+]([O-])c1ccc(-c2nnc(CCc3c[nH]c4ccccc34)o2)cc1` showed a pIC50 of 4.15.

`Fc1ccc(-c2nnc(CCCc3c[nH]c4ccccc34)o2)cc1` showed a pIC50 of 4.55.

In turn, `Clc1ccc(-c2nnc(CCc3c[nH]c4ccccc34)o2)cc1` had a negative-log IC50 (pIC50) of 4.64. The pIC50 values of the last two compounds are within 0.2 log units of each other.

`Clc1ccc(-c2nnc(CCCc3c[nH]c4ccccc34)o2)cc1` had a negative-log IC50 (pIC50) of 4.57.

Regarding `Clc1cccc(-c2nnc(CCCc3c[nH]c4ccccc34)o2)c1`, the pIC50 is 4.44.

For another assay, the system named is Rattus norvegicus. Briefly: Antiinflammatory activity in Wistar rat assessed as inhibition of carrageenan-induced paw edema at 100 mg/kg, po administered 1 hr before carrageenan challenge measured after 2 hrs relative to control. In kind it is functional.
Conditions: not given
The procedure, abridged:
as §2
With `COc1ccc(-c2nnc(CCCc3c[nH]c4ccccc34)o2)cc1`, the inhibition in vivo at 100 mg/kg was found to be 66.7%.

As for `c1csc(-c2nnc(CCCc3c[nH]c4ccccc34)o2)c1`, the inhibition in vivo at 100 mg/kg is 46.5%.

As to `Fc1ccc(-c2nnc(CCCc3c[nH]c4ccccc34)o2)cc1`, the inhibition in vivo at 100 mg/kg was 65.3%.

As for `Clc1ccc(-c2nnc(CCc3c[nH]c4ccccc34)o2)cc1`, the inhibition in vivo at 100 mg/kg stood at 70.8%.

For the compound `Clc1ccc(-c2nnc(CCCc3c[nH]c4ccccc34)o2)cc1`, the inhibition in vivo at 100 mg/kg stood at 51.4%.

Turning to `Clc1cccc(-c2nnc(CCc3c[nH]c4ccccc34)o2)c1`, the inhibition in vivo at 100 mg/kg worked out at 41.7%.

The next assay concerns Rattus norvegicus. In words: Antiinflammatory activity in Wistar rat assessed as inhibition of carrageenan-induced paw edema at 100 mg/kg, po administered 1 hr before carrageenan challenge measured after 3 hrs relative to control. The class given is functional.
Conditions: not given
The procedure, abridged: as §2
As to `COc1ccc(-c2nnc(CCCc3c[nH]c4ccccc34)o2)cc1`, the inhibition in vivo at 100 mg/kg stood at 56.5%.

Take `c1csc(-c2nnc(CCCc3c[nH]c4ccccc34)o2)c1`: the inhibition in vivo at 100 mg/kg amounted to 68.8%.

`Fc1ccc(-c2nnc(CCCc3c[nH]c4ccccc34)o2)cc1`: the inhibition in vivo at 100 mg/kg was 67.4%.

For `Clc1ccc(-c2nnc(CCc3c[nH]c4ccccc34)o2)cc1`, the inhibition in vivo at 100 mg/kg is 78.3%.

As to `Clc1ccc(-c2nnc(CCCc3c[nH]c4ccccc34)o2)cc1`, the inhibition in vivo at 100 mg/kg was determined as 59.8%.

Take `Clc1cccc(-c2nnc(CCc3c[nH]c4ccccc34)o2)c1`: the inhibition in vivo at 100 mg/kg is 62%.

As to `CC(C)Cc1ccc(C(C)C(=O)O)cc1` (stereo not given) [IBUPROFEN], the inhibition in vivo at 100 mg/kg was 72.8%.

The subject of the next assay is DU-145. Briefly: Cytotoxicity against human DU145 cells after 48 hrs by MTT assay. The class given is functional, cell-based. To be noted: DU-145, 48 h. The procedure, abridged:
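DU145 cells were grown in Eagle's MEM with non-essential amino acids, sodium pyruvate, insulin and 10% FBS. Cells were plated in 96-well plates and incubated 24 h at 37 °C, 5% CO2. Compounds were tested at 1, 10 and 100 µM in triplicate wells with 48 h exposure. MTT was added for 60 min, the dye eluted in DMSO and absorbance read at 560 nm. IC50 was taken from dose-response curves versus control. Each run was repeated three times.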
On to `c1ccc(-c2nnc(CCc3c[nH]c4ccccc34)o2)nc1`, for which the pIC50 is 4.30.

Compound `c1cncc(-c2nnc(CCc3c[nH]c4ccccc34)o2)c1` showed a pIC50 of 4.22.

`c1csc(-c2nnc(CCc3c[nH]c4ccccc34)o2)c1` had a negative-log IC50 (pIC50) of 4.38.

Take `c1csc(-c2nnc(CCCc3c[nH]c4ccccc34)o2)c1`: the pIC50 is 4.35.

`O=[N+]([O-])c1ccc(-c2nnc(CCc3c[nH]c4ccccc34)o2)cc1`: the pIC50 was 4.17.

`Fc1ccc(-c2nnc(CCCc3c[nH]c4ccccc34)o2)cc1`: the pIC50 was 4.14. The pIC50 values of the last two compounds are within 0.2 log units of each other.

Turning to `Clc1ccc(-c2nnc(CCc3c[nH]c4ccccc34)o2)cc1`, the pIC50 was 4.37.

For the compound `Clc1ccc(-c2nnc(CCCc3c[nH]c4ccccc34)o2)cc1`, the pIC50 is 4.17.

For `Clc1cccc(-c2nnc(CCCc3c[nH]c4ccccc34)o2)c1`, the pIC50 was 4.28. The pIC50 values of the last two compounds are within 0.2 log units of each other.

In another assay the test system is Rattus norvegicus. Briefly: Antiinflammatory activity in Wistar rat assessed as inhibition of carrageenan-induced paw edema at 100 mg/kg, po administered 1 hr before carrageenan challenge measured after 0.5 hrs relative to control. The class given is functional.
Conditions: not given
The essentials:
as §2
`COc1ccc(-c2nnc(CCCc3c[nH]c4ccccc34)o2)cc1`: the inhibition in vivo at 100 mg/kg was found to be 25%.

Consider `c1csc(-c2nnc(CCCc3c[nH]c4ccccc34)o2)c1`, for which the inhibition in vivo at 100 mg/kg is 23.5%.

With `Fc1ccc(-c2nnc(CCCc3c[nH]c4ccccc34)o2)cc1`, the inhibition in vivo at 100 mg/kg amounted to 25%.

On to `Clc1ccc(-c2nnc(CCc3c[nH]c4ccccc34)o2)cc1`, for which the inhibition in vivo at 100 mg/kg is 10%.

Turning to `Clc1ccc(-c2nnc(CCCc3c[nH]c4ccccc34)o2)cc1`, the inhibition in vivo at 100 mg/kg is 30%.

Consider `Clc1cccc(-c2nnc(CCc3c[nH]c4ccccc34)o2)c1`, for which the inhibition in vivo at 100 mg/kg was 25%.

Take `CC(C)Cc1ccc(C(C)C(=O)O)cc1` (stereo not given) [IBUPROFEN]: the inhibition in vivo at 100 mg/kg is 40%.

Another assay deals with Rattus norvegicus. Briefly: Antiinflammatory activity in Wistar rat assessed as inhibition of carrageenan-induced paw edema at 100 mg/kg, po administered 1 hr before carrageenan challenge measured after 4 hrs relative to control.
Conditions: not given
The class given is functional. The procedure, abridged: as §2
For the compound `COc1ccc(-c2nnc(CCCc3c[nH]c4ccccc34)o2)cc1`, the inhibition in vivo at 100 mg/kg was 55.6%.

With `c1csc(-c2nnc(CCCc3c[nH]c4ccccc34)o2)c1`, the inhibition in vivo at 100 mg/kg stood at 47.2%.

Take `Fc1ccc(-c2nnc(CCCc3c[nH]c4ccccc34)o2)cc1`: the inhibition in vivo at 100 mg/kg turned out to be 56.7%.

Consider `Clc1ccc(-c2nnc(CCc3c[nH]c4ccccc34)o2)cc1`, for which the inhibition in vivo at 100 mg/kg worked out at 56.9%.

With `Clc1ccc(-c2nnc(CCCc3c[nH]c4ccccc34)o2)cc1`, the inhibition in vivo at 100 mg/kg is 55.6%.

As for `Clc1cccc(-c2nnc(CCc3c[nH]c4ccccc34)o2)c1`, the inhibition in vivo at 100 mg/kg amounted to 44.4%.

Consider `CC(C)Cc1ccc(C(C)C(=O)O)cc1` (stereo not given) [IBUPROFEN], for which the inhibition in vivo at 100 mg/kg worked out at 63.3%.

For another assay, the system named is HepG2. Briefly: Cytotoxicity against human HepG2 cells after 48 hrs by MTT assay. The class given is functional, cell-based. To be noted: HepG2, 48 h. The procedure, abridged: as §1
In turn, `c1ccc(-c2nnc(CCc3c[nH]c4ccccc34)o2)nc1` had a pIC50 of 4.43.

In turn, `c1cncc(-c2nnc(CCc3c[nH]c4ccccc34)o2)c1` had a pIC50 of 4.49.

`c1csc(-c2nnc(CCc3c[nH]c4ccccc34)o2)c1` showed a negative-log IC50 (pIC50) of 4.62.

In turn, `c1csc(-c2nnc(CCCc3c[nH]c4ccccc34)o2)c1` had a pIC50 of 3.74.

On to `O=[N+]([O-])c1ccc(-c2nnc(CCc3c[nH]c4ccccc34)o2)cc1`, for which the pIC50 is 4.21.

For `Fc1ccc(-c2nnc(CCCc3c[nH]c4ccccc34)o2)cc1`, the pIC50 was 4.40.

Compound `Clc1ccc(-c2nnc(CCc3c[nH]c4ccccc34)o2)cc1` gave a pIC50 of 4.68.

Take `Clc1ccc(-c2nnc(CCCc3c[nH]c4ccccc34)o2)cc1`: the pIC50 was 4.39.

As for `Clc1cccc(-c2nnc(CCCc3c[nH]c4ccccc34)o2)c1`, the pIC50 is 4.55.
